We go through 9 compounds from ChEMBL document CHEMBL1671829, “Activation of Neuropeptide FF Receptors by Kisspeptin Receptor Ligands” (ACS Med Chem Lett, 2011).

Activity calls are given as the source filed them. The rule behind the calls is not given here.

Assay [1] addresses T1, Galanin receptor type 1 (Homo sapiens) (UniProt P47211).
T1 sequence (whole entry): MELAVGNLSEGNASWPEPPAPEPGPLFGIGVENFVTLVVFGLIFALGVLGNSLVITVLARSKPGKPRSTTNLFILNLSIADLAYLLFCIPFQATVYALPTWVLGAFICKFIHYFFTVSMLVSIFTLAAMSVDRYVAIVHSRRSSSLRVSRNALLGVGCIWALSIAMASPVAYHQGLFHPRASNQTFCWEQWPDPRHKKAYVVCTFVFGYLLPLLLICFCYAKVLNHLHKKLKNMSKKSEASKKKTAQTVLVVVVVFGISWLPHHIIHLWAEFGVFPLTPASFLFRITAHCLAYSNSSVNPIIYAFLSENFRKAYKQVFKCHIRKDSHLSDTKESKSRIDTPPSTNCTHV
The experiment in a line: Displacement of [125I]-Tyr9-galanin from GalR1 at 10 uM after 1 hr. A digest of the protocol: (§1)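 Single-point radioligand binding inhibition on receptor membrane preparations, test peptide at 10 μM. Radioligands are [125I]Tyr9-galanin for GALR1–3, [125I]-prolactin-releasing peptide-20 for PrRPR, and (d-[125I]Tyr1, MePhe3)-NPFF for NPFFR1 and NPFFR2. Read-out is % inhibition of specific binding, mean of duplicate analyses.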
For orientation: Displacement assays read how much labelled ligand stays bound in the presence of the test substance.

Assay [2] concerns the target T2, Galanin receptor type 2 (Homo sapiens) (UniProt O43603).
T2 sequence (whole entry): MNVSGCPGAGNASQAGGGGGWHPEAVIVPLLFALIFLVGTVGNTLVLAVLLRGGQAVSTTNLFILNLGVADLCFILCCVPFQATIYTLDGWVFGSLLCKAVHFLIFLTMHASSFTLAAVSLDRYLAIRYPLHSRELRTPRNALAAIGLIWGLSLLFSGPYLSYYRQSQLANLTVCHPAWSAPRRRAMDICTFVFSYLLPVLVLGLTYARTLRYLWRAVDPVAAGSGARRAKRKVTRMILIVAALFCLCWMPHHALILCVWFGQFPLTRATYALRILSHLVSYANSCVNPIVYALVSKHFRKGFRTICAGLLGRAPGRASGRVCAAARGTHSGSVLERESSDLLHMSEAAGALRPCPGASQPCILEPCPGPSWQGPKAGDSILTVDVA
The experiment in a line: Displacement of [125I]-Tyr9-galanin from GalR2 at 10 uM after 1 hr. A digest of the protocol:
as §1

Assay [3] concerns the target T3, Galanin receptor type 3 (Homo sapiens) (UniProt O60755).
T3 sequence (whole entry): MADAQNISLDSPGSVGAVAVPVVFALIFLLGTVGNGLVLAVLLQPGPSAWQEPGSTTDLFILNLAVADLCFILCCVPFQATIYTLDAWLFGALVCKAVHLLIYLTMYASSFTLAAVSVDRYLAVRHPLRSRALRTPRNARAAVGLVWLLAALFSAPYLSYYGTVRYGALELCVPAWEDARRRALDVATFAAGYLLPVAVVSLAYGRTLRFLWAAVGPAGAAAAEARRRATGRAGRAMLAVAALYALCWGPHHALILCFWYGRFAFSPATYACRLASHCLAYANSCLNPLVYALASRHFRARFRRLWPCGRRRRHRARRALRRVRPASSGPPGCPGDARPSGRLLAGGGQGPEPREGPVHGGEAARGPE
The experiment in a line: Displacement of [125I]-Tyr9-galanin from GalR3 at 10 uM after 1 hr. A digest of the protocol:
as §1

Assay [4] concerns the target T4, Prolactin-releasing peptide receptor (Homo sapiens) (UniProt P49683).
T4 sequence (whole entry): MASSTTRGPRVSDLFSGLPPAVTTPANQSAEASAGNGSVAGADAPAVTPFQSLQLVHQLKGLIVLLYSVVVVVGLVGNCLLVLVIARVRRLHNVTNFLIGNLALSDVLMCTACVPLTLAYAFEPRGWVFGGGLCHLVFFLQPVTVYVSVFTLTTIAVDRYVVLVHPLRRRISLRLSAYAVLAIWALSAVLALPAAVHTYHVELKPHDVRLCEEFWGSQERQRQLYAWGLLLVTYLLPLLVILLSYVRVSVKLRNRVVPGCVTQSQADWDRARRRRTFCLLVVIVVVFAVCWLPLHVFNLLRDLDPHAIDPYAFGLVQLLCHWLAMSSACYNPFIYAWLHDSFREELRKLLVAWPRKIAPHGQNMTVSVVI
The experiment in a line: Displacement of [125I]-prolactin releasing peptide-20 from PrRPR at 10 uM after 30 mins. A digest of the protocol: as §1

In assay [5] the target is T5, Neuropeptide FF receptor 1 (Homo sapiens, UniProt Q9GZQ6). The experiment in a line: Displacement of (D-[125I]Tyr1, MePhe3)-NPFF from NPFFR1 at 10 uM after 2 hrs. A digest of the protocol:
as §1

Assay [6] has as its target T6, Neuropeptide FF receptor 2 (Homo sapiens, UniProt Q9Y5X5). The experiment in a line: Displacement of (D-[125I]Tyr1, MePhe3)-NPFF from NPFFR2 at 10 uM after 2 hrs. In short, it runs like this: as §1
Assay [7] concerns the target T5, Neuropeptide FF receptor 1. The experiment in a line: Agonist activity at NPFFR1 expressed in HEK293T cells co-expressing Gqi5 assessed as increase of intracellular calcium mobilization after 1 hr. Format: functional, cell-based. Particulars: HEK-293T. (In general: Calcium assays in cells follow changes in intracellular calcium, usually with a dye or a luminescent sensor.)

Assay [8] deals with T6, Neuropeptide FF receptor 2. The experiment in a line: Agonist activity at NPFFR2 expressed in HEK293T cells co-expressing Gqi5 assessed as increase of intracellular calcium mobilization after 1 hr. Format: functional, cell-based. Particulars: HEK-293T.
The target in assay [9] is T5, Neuropeptide FF receptor 1. The experiment in a line: Agonist activity at NPFFR1 expressed in HEK293T cells co-expressing Gqi5 assessed as increase of intracellular calcium mobilization at 0.24 uM after 1 hr. The note with it: HEK-293T. Format: functional, cell-based.
The subject of assay [10] is Rattus norvegicus. The experiment in a line: Increase of luteinizing hormone level in Wistar-imamichi rat plasma at 0.25 nmol, administered intracerebroventricularly in preoptic area after 3 hrs measured every 6 mins by double-antibody radioimmunoassay. Format: functional, organism-based. In short, it runs like this: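 Male rats given 0.25 nmol peptide into the preoptic area. Blood sampled every 6 min over 3 h; plasma LH expressed as area under the curve. Mean ± SEM of five or more experiments.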

For assay [11], the species on record is Rattus norvegicus. The experiment in a line: Increase of GnRH release in Wistar-imamichi rat median eminence at 1 uM after 30 mins by double-antibody radioimmunoassay. Format: functional. In short, it runs like this:
(§2)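 Rat median eminence incubated in vitro with peptide. Released GnRH quantified by double-antibody radioimmunoassay with [125I]-labeled GnRH; mean ± SEM of triplicate or more experiments.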

The target of assay [12] is T6, Neuropeptide FF receptor 2. The experiment in a line: Agonist activity at NPFFR2 expressed in CHO cells assessed as inhibition of forskolin-induced cAMP accumulation at up to 100 uM after 30 mins. (In general: Cyclic AMP is a second messenger, typically raised through Gs and lowered through Gi signalling.)
Assay [13] concerns the target T5, Neuropeptide FF receptor 1. The experiment in a line: Agonist activity at NPFFR1 expressed in CHO cells assessed as inhibition of forskolin-induced cAMP accumulation at up to 100 uM after 30 mins.
Assay [14] deals with T5, Neuropeptide FF receptor 1. The experiment in a line: Displacement of (D-[125I]Tyr1, MePhe3)-NPFF from NPFFR1 after 2 hrs. In short, it runs like this: (§3)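 Dose–response inhibition of (d-[125I]Tyr1, MePhe3)-NPFF binding to NPFFR1 or NPFFR2. IC50 is the concentration giving 50% inhibition of radioligand binding, taken from dose–response curves built from triplicate data points.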

Assay [15] has as its target T6, Neuropeptide FF receptor 2. The experiment in a line: Displacement of (D-[125I]Tyr1, MePhe3)-NPFF from NPFFR2 after 2 hrs. A digest of the protocol: as §3
The target of assay [16] is T7, KiSS-1 receptor (Homo sapiens, UniProt Q969F8). The experiment in a line: Displacement of [125I]kisspeptin-15 from GPR54.
T7 sequence (Q969F8 whole entry): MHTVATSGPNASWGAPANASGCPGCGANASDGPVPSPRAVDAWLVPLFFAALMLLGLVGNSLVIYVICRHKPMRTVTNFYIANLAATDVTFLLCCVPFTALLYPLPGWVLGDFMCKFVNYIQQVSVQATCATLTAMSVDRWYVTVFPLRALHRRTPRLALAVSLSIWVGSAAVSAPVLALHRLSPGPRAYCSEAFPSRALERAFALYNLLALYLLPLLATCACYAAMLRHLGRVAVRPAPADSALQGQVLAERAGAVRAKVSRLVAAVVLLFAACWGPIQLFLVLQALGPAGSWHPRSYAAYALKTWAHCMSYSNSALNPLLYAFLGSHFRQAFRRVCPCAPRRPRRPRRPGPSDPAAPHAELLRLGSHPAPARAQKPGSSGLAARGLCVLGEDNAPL
The species named for assay [17] is Rattus norvegicus. The experiment in a line: Increase of GnRH release in Wistar-imamichi rat median eminence at 0.1 uM after 30 mins by double-antibody radioimmunoassay. Format: functional. A digest of the protocol:
as §2

Assay [18] deals with T7, KiSS-1 receptor. The experiment in a line: Agonist activity at GPR54 expressed in CHO cells assessed as increase of intracellular calcium mobilization at 10 uM after 1 hr. It counts as functional, cell-based.

T5 sequence (Q9GZQ6 whole entry): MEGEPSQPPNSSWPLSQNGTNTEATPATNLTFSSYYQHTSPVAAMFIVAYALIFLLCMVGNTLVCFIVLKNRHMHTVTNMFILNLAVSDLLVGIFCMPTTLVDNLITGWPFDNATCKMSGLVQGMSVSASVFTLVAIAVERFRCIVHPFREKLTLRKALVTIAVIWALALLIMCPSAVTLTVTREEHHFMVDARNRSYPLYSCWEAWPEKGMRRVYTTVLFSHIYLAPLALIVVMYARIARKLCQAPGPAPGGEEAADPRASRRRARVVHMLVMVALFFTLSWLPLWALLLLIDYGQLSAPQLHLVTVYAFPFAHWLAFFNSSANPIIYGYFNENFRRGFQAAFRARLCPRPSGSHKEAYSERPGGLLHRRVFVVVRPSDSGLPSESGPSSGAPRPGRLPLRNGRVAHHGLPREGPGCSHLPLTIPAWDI
T6 sequence (Q9Y5X5 whole entry): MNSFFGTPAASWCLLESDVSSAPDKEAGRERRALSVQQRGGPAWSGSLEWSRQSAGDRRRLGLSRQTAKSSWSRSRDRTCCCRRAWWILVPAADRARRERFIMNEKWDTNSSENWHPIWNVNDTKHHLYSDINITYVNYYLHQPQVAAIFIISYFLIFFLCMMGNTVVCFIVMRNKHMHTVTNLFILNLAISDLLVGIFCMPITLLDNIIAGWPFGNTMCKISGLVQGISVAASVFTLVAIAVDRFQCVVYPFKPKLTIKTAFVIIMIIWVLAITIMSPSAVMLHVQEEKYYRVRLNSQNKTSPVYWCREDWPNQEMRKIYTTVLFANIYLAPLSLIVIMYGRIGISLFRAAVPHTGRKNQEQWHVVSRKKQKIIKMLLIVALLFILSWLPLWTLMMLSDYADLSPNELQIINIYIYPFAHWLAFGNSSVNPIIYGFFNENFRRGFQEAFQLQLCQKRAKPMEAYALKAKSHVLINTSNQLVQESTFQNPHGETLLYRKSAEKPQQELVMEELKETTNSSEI

As to `CC(C)C[C@H](/C=C/CNC(=O)[C@H](Cc1ccccc1)NC(=O)c1ccc(F)cc1)C(=O)N[C@@H](CCCNC(=N)N)C(=O)N[C@@H](Cc1c[nH]c2ccccc12)C(N)=O`, the result in [1], in [2] and in assay [3] was inactive. In addition, the Activity in [4] was 16.1%; in assay [5], 88.3%; in assay [6], 95.7%; in assay [7], “Dose-dependent effect”; in assay [8] it was “Dose-dependent effect”; in [9], 52%. For the same compound, the result in assay [10] and in assay [11] was Active. Further, the inhibition entry in [12] and in assay [13] was “Active” throughout.
The term IC50 denotes the concentration that gives 50% inhibition. A lower IC50 goes with greater potency. In the case of `CC(C)C[C@H](/C=C/CNC(=O)[C@H](Cc1ccccc1)NC(=O)c1ccc(F)cc1)C(=O)N[C@@H](CCCN=C(N)N)C(=O)N[C@@H](Cc1c[nH]c2ccccc12)C(N)=O`, the IC50 in assay [14] is 0.64 µM; in [15], 2.4 µM.
As for `NC(=O)[C@H](Cc1ccccc1)NC(=O)[C@H](CCCN=C(N)N)NC(=O)C12CC3CC(CC(C3)C1)C2`, the IC50 in assay [16] worked out at 0.83 µM. This counts as sub-micromolar.
As to `CC(C)C[C@H](NC(=O)CNC(=O)[C@H](Cc1ccccc1)NC(=O)[C@H](CO)NC(=O)[C@H](CC(N)=O)NC(=O)[C@H](Cc1c[nH]c2ccccc12)NC(=O)[C@H](CC(N)=O)NC(=O)[C@@H](N)Cc1ccc(O)cc1)C(=O)N[C@@H](CCCNC(=N)N)C(=O)N[C@@H](Cc1ccccc1)C(N)=O` [KISSPEPTIN-10], the figures for the IC50 in [14] and in [15] were 0.0047 µM and 0.076 µM, respectively. The Activity in assay [9] stood at 86%. In addition, the outcome in assay [10] and in assay [17] was Active. Further, the inhibition result in assay [12] and in [13] was “Active” each time.
For the compound `N=C(N)NCCC[C@H](NC(=O)C12CC3CC(CC(C3)C1)C2)C(=O)N[C@@H](Cc1ccccc1)C(N)=O`, in [18], the result was inactive.
For the compound `CC(C)C[C@H](NC(=O)CNC(=O)[C@H](Cc1ccccc1)NC(=O)c1ccc(F)cc1)C(=O)N[C@@H](CCCN=C(N)N)C(=O)N[C@@H](Cc1c[nH]c2ccccc12)C(N)=O`, the IC50 in [14] is 0.16 µM; in assay [15] it was 1.8 µM.
`CC(C)C[C@H](NC(=O)CNC(=O)[C@H](Cc1ccccc1)NC(=O)c1ccc(F)cc1)C(=O)N[C@@H](CCCNC(=N)N)C(=O)N[C@@H](Cc1c[nH]c2ccccc12)C(N)=O`: the result in assay [1], in assay [2] and in [3] was inactive. Further, the Activity in [4] was 21.1%; in assay [5], 99.4%; in [6], 90.7%; in [7], “Dose-dependent effect”; in [8], “Dose-dependent effect”; in [9], 49%. In addition, the result in assay [10] and in [11] was Active. Further, the inhibition result in assay [12] and in assay [13] was “Active” throughout.
With `CN(C)c1cccc2c(S(=O)(=O)N3CCC[C@H]3C(=O)N[C@@H](CCC(N)=O)C(=O)N[C@@H](CCCNC(=N)N)C(=O)N[C@@H](Cc3ccccc3)C(N)=O)cccc12`, the IC50 in assay [16] amounted to 16 µM. For the same compound, in assay [18], the result was inactive.
Turning to H-SLAAPQRF-OH, the IC50 in assay [16] is over 30 µM; in [14], 0.0019 µM; in assay [15] it was 0.00079 µM.
